Reference: article PMC9896170 (Xenobiotica; the fate of foreign compounds in biological …, 2022)

Key:
human CYP1B1 = molecular target: T1, human CYP1B1 (Homo sapiens, UniProt Q16678); experiment: Oxidation of flavonoids by reconstituted purified CYP1B1, products by LC-MS/MS; type: in vitro ADME; conditions: LC-MS/MS product detection
T1 sequence (Q16678 1-543): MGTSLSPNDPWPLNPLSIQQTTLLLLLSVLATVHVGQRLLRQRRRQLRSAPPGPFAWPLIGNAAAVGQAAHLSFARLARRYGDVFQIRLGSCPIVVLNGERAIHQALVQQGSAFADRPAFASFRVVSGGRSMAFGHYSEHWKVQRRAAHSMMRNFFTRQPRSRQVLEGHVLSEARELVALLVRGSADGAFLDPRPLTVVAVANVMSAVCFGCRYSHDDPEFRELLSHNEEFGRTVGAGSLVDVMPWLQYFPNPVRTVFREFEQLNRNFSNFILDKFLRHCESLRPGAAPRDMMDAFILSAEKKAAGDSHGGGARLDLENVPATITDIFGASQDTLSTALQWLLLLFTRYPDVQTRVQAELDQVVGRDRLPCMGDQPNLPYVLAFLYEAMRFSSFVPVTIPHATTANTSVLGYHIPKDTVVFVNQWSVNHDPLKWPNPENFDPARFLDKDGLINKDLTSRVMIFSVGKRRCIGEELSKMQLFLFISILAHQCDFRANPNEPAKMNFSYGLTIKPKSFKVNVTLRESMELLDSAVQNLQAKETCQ

human CYP2A13 = molecular target: T2, human CYP2A13 (Homo sapiens, UniProt Q16696); experiment: Oxidation of flavonoids by reconstituted purified CYP2A13, products by LC-MS/MS; type: in vitro ADME; conditions: LC-MS/MS product detection
T2 sequence (Q16696 1-494): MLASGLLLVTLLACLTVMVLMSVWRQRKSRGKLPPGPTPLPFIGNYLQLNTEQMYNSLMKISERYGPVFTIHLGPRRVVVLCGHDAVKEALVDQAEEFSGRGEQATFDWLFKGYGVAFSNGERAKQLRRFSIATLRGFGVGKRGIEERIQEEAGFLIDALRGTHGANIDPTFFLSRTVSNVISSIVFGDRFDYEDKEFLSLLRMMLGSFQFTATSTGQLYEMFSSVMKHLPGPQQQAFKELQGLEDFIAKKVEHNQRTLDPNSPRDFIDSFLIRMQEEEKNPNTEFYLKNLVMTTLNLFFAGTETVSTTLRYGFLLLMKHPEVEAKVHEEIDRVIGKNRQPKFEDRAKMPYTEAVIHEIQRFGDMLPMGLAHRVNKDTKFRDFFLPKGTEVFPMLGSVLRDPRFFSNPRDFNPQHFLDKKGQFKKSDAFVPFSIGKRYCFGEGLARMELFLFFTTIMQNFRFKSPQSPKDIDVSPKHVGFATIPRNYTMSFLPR
Procedure, shortened: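 Reconstituted system of purified E. coli-expressed human CYP2A13 (50 pmol), NADPH-P450 reductase (100 pmol), cytochrome b5 (100 pmol) and DLPC (50 μg). Flavonoid at 60 μM, 1 min preincubation, then NADPH-generating system added; 37 °C, 20 min. Stopped with ice-cold CH3CN, spun, supernatant run on positive-ESI LC-MS/MS. Products were identified from fragment ion spectra; rates were quantified with available standards, three separate determinations.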

Which “Extent of oxidation by CYP1B1 (in words)” value (human CYP1B1) does the source give for `COc1ccc(-c2cc(=O)c3c(O)cc(O)cc3o2)cc1OC` [3′4′diMe57diOHF, 3′,4′-dimethoxy-5,7-dihydroxyflavone] here?
The value was “only small amounts of products”.

And the “Extent of oxidation by CYP2A13 (in words)” value (human CYP2A13)?
Its value is “only small amounts of products”.

Which “Extent of oxidation by CYP1B1 (in words)” value (human CYP1B1) does the source give for `COc1ccc(-c2cc(=O)c3ccccc3o2)cc1OC` [3′4′diMeF, 3′,4′-Dimethoxyflavone] here?
Its value is “good substrate”.
